Reference: ChEMBL document CHEMBL1153607, “Synthesis and anti-tumor activities of some new pyridines and pyrazolo[1,5-a]pyrimidines” (Eur J Med Chem, 2009)
≈ marks a conversion by molar mass, not a printed value. Calls of active or inactive are those of the source. No cut-off for these calls is given here.

Legend:
Assay type in all cases: functional, cell-based
HeLa [1] = test: Antitumor activity against human HeLa cells after 48 hrs by SRB assay
In short: (§1)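 Cells seeded at 10⁴/well and left overnight to attach, then exposed to compound for 48 h at 37 °C, 5% CO₂, in triplicate wells per dose. Cells were fixed and stained with sulforhodamine B in acetic acid, washed four times with 1% acetic acid, and bound dye was extracted with tris–EDTA. Absorbance was read on an ELISA reader. IC50 (50% growth inhibition) was taken from the survival curve.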

MCF7 [2] = test: Antitumor activity against human MCF7 cells after 48 hrs by SRB assay; conditions: MCF7, 48 h; in short: as §1
HeLa [3] = test: Antitumor activity against human HeLa cells assessed as decrease in survival fraction at 1 ug/ml by SRB assay
In short: (§2)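 Monolayers seeded at 10⁴ cells/well were allowed to attach overnight, then treated with compound for 48 h at 37 °C, 5% CO₂, with triplicate wells per dose. Cells were fixed and stained with sulforhodamine B, washed with 1% acetic acid, and dye was solubilised in tris–EDTA before absorbance reading. Surviving fraction was plotted against compound concentration for each cell line.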

MCF7 [4] = test: Antitumor activity against human MCF7 cells assessed as decrease in survival fraction at > 2.5 ug/ml by SRB assay; in short: as §2
MCF7 [5] = test: Antitumor activity against human MCF7 cells assessed as decrease in survival fraction at 1 ug/ml by SRB assay; in short: as §2
HCT-116 [6] = test: Antitumor activity against human HCT116 cells after 48 hrs by SRB assay; conditions: HCT-116, 48 h; in short: as §1
MCF7 [7] = test: Antitumor activity against human MCF7 cells assessed as decrease in survival fraction at > 1 ug/ml by SRB assay; in short: as §2
HepG2 = test: Antitumor activity against human HepG2 cells after 48 hrs by SRB assay; conditions: HepG2, 48 h; in short: as §1
HCT-116 [8] = test: Antitumor activity against human HCT116 cells assessed as decrease in survival fraction at 1 ug/ml by SRB assay; in short: as §2

IC50 (HeLa [1]) | IC50 (MCF7 [2]) | IC50 (HCT-116 [6]) | IC50 (HepG2) | SMILES | Activity (HeLa [3]) | Activity (MCF7 [4]) | Activity (MCF7 [5]) | Activity (MCF7 [7]) | Activity (HCT-116 [8])
0.4 µg/mL (≈ 0.816 µM) | 0.74 µg/mL (≈ 1.51 µM) | 0.54 µg/mL (≈ 1.1 µM) | 1.88 µg/mL (≈ 3.84 µM) | O=C(Nc1ccc(Cl)cc1)c1c(Nc2ccccc2)nn2ccc(-c3ccc4ccccc4c3)nc12 | Active | Active | Active | Active | Active
0.6 µg/mL (≈ 2.29 µM) | 0.34 µg/mL (≈ 1.3 µM) | 0.49 µg/mL (≈ 1.87 µM) | 1.01 µg/mL (≈ 3.85 µM) | N#Cc1ccc(-c2ccc3ccccc3c2)[nH]c1=S | – | Active | Active | Active | –
